# Source: ChEMBL document CHEMBL4814013, “Scaffold repurposing of fendiline: Identification of potent KRAS plasma membrane localization inhibitors” (Eur J Med Chem, 2021)
# The source made the active and inactive calls. The calls are words filed in the database; no cut-off is given here.
# What was measured:
# MDCK [1] = test: Inhibition of ASM in dog MDCK cells co-expressing recombinant full length mGFP-tagged KRAS G12V mutant and mCherry-CAAX assessed as reduction in plasma membrane localization of KRAS mutant incubated for 48 hrs by confocal microscopic analysis relative to control; format: cell membranes; details: Canis lupus familiaris
# How it was run: (§1)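 MDCK cells stably co-expressing mGFP-KRAS G12V or mGFP-LactC2 with mCherry-CAAX (HRAS 179–189 C181S/C184S) grown on coverslips in DMEM/10% FBS. Treated 48 h with 0.1% DMSO or graded drug, fixed in 4% paraformaldehyde, then quantitative confocal imaging. Mislocalization scored as the Manders fraction of mCherry-CAAX co-localizing with the GFP probe. IC50 and Emax from three independent experiments.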
# MDCK [2] = test: Cytotoxicity against dog MDCK cells at 30 uM; format: functional, cell-based; details: Canis lupus familiaris
# [3] = Inhibition of ASM in dog MDCK cells co-expressing recombinant full length mGFP-tagged KRAS G12V mutant and mCherry-CAAX assessed as reduction in plasma membrane localization of KRAS mutant incubated for 48 hrs by confocal microscopic analysis; format: cell membranes, Canis lupus familiaris; how it was run: as §1
# KLE = test: Antiproliferative activity against human KLE cells expressing wild type KRAS assessed as reduction in cell growth upto 30 uM incubated for 72 hrs by CyQuant proliferation assay; format: functional, cell-based; details: dose microM <=30, time 72.0 hrs
# How it was run: (§2)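 Cells seeded in 96-well plates; after 24 h fresh growth medium with 0.1% DMSO vehicle or drug added (highest dose 30 µM for cancer lines), grown 72 h at 37 °C, 5% CO2. Live cell number measured by CyQUANT fluorescence. IC50 from three independent experiments. MEFs were isogenic lines carrying oncogenic BRAF or KRAS.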
# MDCK [4] = test: Inhibition of ASM in dog MDCK cells co-expressing recombinant full length mGFP-tagged KRAS G12V mutant and mCherry-CAAX assessed as reduction in plasma membrane localization of KRAS mutant at 1 uM incubated for 48 hrs followed by incubation with recombinant ASM in continued presence of compound for 60 mins by confocal microscopic analysis; format: cell membranes; details: Canis lupus familiaris, time 49.0 hrs
# How it was run: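 MDCK cells stably co-expressing mGFP-KRAS G12V and mCherry-CAAX seeded on glass coverslips and grown 48 h with or without compound. Medium then replaced with fresh medium containing 2 units/mL recombinant ASM, drug continued, for 60 min. Cells mounted in mowiol and imaged by confocal microscopy. Mislocalization scored by Manders coefficient.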
# [5] = target: T1, Sphingomyelin phosphodiesterase (Homo sapiens) (UniProt P17405); test: Inhibition of human GFP-tagged ASM expressed in dog MDCK cells using sphingomyelin as substrate at 5 uM incubated for 48 hrs by Amplex Red dye based fluorescence analysis; format: cell-based
# T1 sequence (whole entry): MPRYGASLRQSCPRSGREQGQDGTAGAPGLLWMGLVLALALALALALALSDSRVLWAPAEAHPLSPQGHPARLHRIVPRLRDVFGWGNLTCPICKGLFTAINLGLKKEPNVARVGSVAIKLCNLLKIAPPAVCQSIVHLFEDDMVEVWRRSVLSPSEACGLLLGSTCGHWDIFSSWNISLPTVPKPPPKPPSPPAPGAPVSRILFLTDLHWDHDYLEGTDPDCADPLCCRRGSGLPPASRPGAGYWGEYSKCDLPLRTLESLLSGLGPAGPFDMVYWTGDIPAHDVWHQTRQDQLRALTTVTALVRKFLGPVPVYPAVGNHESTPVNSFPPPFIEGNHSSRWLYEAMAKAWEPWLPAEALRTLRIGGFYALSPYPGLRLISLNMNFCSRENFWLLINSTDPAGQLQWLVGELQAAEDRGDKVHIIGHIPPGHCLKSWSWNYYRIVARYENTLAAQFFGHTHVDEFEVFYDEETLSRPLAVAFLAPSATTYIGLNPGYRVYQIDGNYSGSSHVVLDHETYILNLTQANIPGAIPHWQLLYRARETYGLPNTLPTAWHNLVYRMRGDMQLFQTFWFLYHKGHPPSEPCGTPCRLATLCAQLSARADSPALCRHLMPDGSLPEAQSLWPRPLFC
# How it was run: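 MDCK cells stably expressing human SMPD1-GFP treated 48 h at 5 µM. Whole-cell lysate, made without DTT, mixed with 50 mM sodium acetate pH 5.0 plus sphingomyelin and held 1 h at 37 °C. pH then raised to 7.4 with Amplex Red mix (100 µM Amplex Red, 2 U/mL HRP, 0.2 U/mL choline oxidase, 8 U/mL alkaline phosphatase, 100 mM Tris pH 8.0), 60 min at 37 °C. Fluorescence read at Ex 540/Em 590 nm. Controls: 0.1 U/mL SMase (positive), buffer alone (negative).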
# NCI-H522 = test: Antiproliferative activity against human NCI-H522 cells expressing wild type KRAS assessed as reduction in cell growth incubated for 72 hrs by CyQuant proliferation assay; format: functional, cell-based; details: NCI-H522, 72 h; how it was run: as §2
# SK-CO-1 = test: Antiproliferative activity against human SK-CO-1 cells expressing mutant KRAS assessed as reduction in cell growth incubated for 72 hrs by CyQuant proliferation assay; format: functional, cell-based; details: SK-CO-1, 72 h; how it was run: as §2
# MIA PaCa-2 = test: Antiproliferative activity against human MIA PaCa-2 cells expressing KRAS mutant assessed as reduction in cell growth incubated for 72 hrs by CyQuant proliferation assay; format: functional, cell-based; details: MIA PaCa-2, 72 h; how it was run: as §2
# MDCK [6] = test: Reduction in expression of human GFP-tagged ASM transfected in dog MDCK cells at 5 uM incubated for 48 hrs by western blot analysis; format: functional, cell-based; details: Canis lupus familiaris
# How it was run: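 SMPD1-GFP-expressing MDCK cells treated 48 h with 5 µM compound, washed in cold PBS and lysed in Tris pH 7.5 buffer with NaF, EGTA, DTT, vanadate, 1% NP40 and protease inhibitors. 20 µg of protein resolved by SDS-PAGE and immunoblotted. Signals detected by enhanced chemiluminescence and quantified by densitometry.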
# [7] = Antiproliferative activity against human MPANC96 cells expressing KRAS mutant assessed as reduction in cell growth incubated for 72 hrs by CyQuant proliferation assay; format: functional, cell-based; details: MPANC96, 72 h; how it was run: as §2
# MEF [8] = test: Antiproliferative activity against mouse MEF cells expressing KRAS G12D mutant assessed as reduction in cell growth incubated for 72 hrs by CyQuant proliferation assay; format: functional, cell-based; how it was run: as §2
# Caco-2 = test: Antiproliferative activity against human Caco-2 cells expressing wild type KRAS assessed as reduction in cell growth incubated for 72 hrs by CyQuant proliferation assay; format: functional, cell-based; details: Caco-2, 72 h; how it was run: as §2
# BXPC-3 = test: Antiproliferative activity against human BXPC-3 cells expressing wild type KRAS assessed as reduction in cell growth incubated for 72 hrs by CyQuant proliferation assay; format: functional, cell-based; details: BXPC-3, 72 h; how it was run: as §2
# MEF [9] = test: Cytotoxicity against mouse MEF cells expressing BRAF V600E mutant and wild type KRAS assessed as reduction in cell growth incubated for 72 hrs by CyQuant proliferation assay; format: functional, cell-based; how it was run: as §2
# [10] = Antiproliferative activity against human MOH cells expressing KRAS mutant assessed as reduction in cell growth incubated for 72 hrs by CyQuant proliferation assay; format: functional, cell-based; how it was run: as §2
# Caenorhabditis elegans = test: In vivo inhibition of KRAS signaling in Caenorhabditis elegans lin-1 L1 harboring let60 […] mutant assessed as reduction in multi-vulva phenotype measured after 4 to 5 days culturing in buffer containing Escherichia coli OP50 by DIC/Nomarski microscopic analysis; format: functional, organism-based; details: dose 0.1-30 µM, time 4-5 day
# How it was run: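 let-60 (n1046) or lin-1 L1 larvae cultured in M9 buffer with E. coli OP50 plus DMSO vehicle or compound at 0.1, 0.3, 1, 3, 10 or 30 µM. After 4–5 days, adults were scored for multi-vulva by DIC/Nomarski microscopy.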
# NCI-H1975 = test: Antiproliferative activity against human NCI-H1975 cells expressing wild type KRAS assessed as reduction in cell growth incubated for 72 hrs by CyQuant proliferation assay; format: functional, cell-based; details: NCI-H1975, 72 h; how it was run: as §2
# HEC-1B cell line = test: Antiproliferative activity against human HEC-1B cells expressing mutant KRAS assessed as reduction in cell growth incubated for 72 hrs by CyQuant proliferation assay; format: functional, cell-based; how it was run: as §2
# Ishikawa = test: Antiproliferative activity against human Ishikawa cells expressing wild type KRAS assessed as reduction in cell growth incubated for 72 hrs by CyQuant proliferation assay; format: functional, cell-based; how it was run: as §2
# MDCK [11] = test: Inhibition of ASM in dog MDCK cells co-expressing recombinant full length GFP-tagged LactC2 and mCherry-CAAX assessed as reduction in plasma membrane localization of LactC2 incubated for 48 hrs by confocal microscopic analysis; format: cell membranes; details: Canis lupus familiaris; how it was run: as §1
# MEF [12] = test: Antiproliferative activity against mouse MEF cells expressing KRAS G12V mutant assessed as reduction in cell growth incubated for 72 hrs by CyQuant proliferation assay; format: functional, cell-based; how it was run: as §2
# NCI-H1299 = test: Antiproliferative activity against human NCI-H1299 cells expressing wild type KRAS assessed as reduction in cell growth incubated for 72 hrs by CyQuant proliferation assay; format: functional, cell-based; details: NCI-H1299, 72 h; how it was run: as §2
# ESS-1 = test: Antiproliferative activity against human ESS-1 cells expressing wild type KRAS assessed as reduction in cell growth upto 30 uM incubated for 72 hrs by CyQuant proliferation assay; format: functional, cell-based; details: dose microM <=30, time 72.0 hrs; how it was run: as §2
compound,measurement,setting,value
CCN(CC=C(c1ccccc1)c1ccccc1)[C@H](C)c1ccc(OC)cc1,Emax,MDCK [1],0.84
same,Activity,MDCK [2],inactive
same,IC50,[3],10.6 µM
COc1ccc([C@@H](C)N(CC=C(c2ccccc2)c2ccccc2)CCN2CCNCC2)cc1,Emax,MDCK [1],0.86
same,Activity,MDCK [2],Active
same,IC50,[3],1.3 µM
COc1ccc([C@@H](C)N(CC=C(c2ccccc2)c2ccccc2)CCN2CCOCC2)cc1,Emax,MDCK [1],0.86
same,Activity,MDCK [2],inactive
same,IC50,[3],4.4 µM
COc1ccc([C@@H](C)N(CC=C(c2ccccc2)c2ccccc2)CCN2CCN(C)CC2)cc1,Activity,KLE,inactive
same,inhibition,MDCK [4],inactive
same,inhibition,[5],Active
same,IC50,NCI-H522,28.2 µM
same,IC50,SK-CO-1,3.3 µM
same,Emax,MDCK [1],0.75
same,Activity,MDCK [2],Active
same,IC50,MIA PaCa-2,3 µM
same,inhibition,MDCK [6],Active
same,IC50,[7],4.2 µM
same,IC50,MEF [8],3.7 µM
same,IC50,Caco-2,5.1 µM
same,IC50,BXPC-3,5.7 µM
same,IC50,MEF [9],7.5 µM
same,IC50,[10],3.7 µM
same,inhibition,Caenorhabditis elegans,Dose-Dependent Effect
same,IC50,NCI-H1975,> 30 µM
same,IC50,HEC-1B cell line,3.3 µM
same,IC50,Ishikawa,> 30 µM
same,inhibition,MDCK [11],Active
same,IC50,[3],0.1 µM
same,IC50,MEF [12],2.7 µM
same,IC50,NCI-H1299,8.2 µM
same,Activity,ESS-1,inactive
COc1ccc([C@@H](C)N(CC=C(c2ccccc2)c2ccccc2)CCN2CCNC(=O)C2)cc1,Emax,MDCK [1],0.81
same,Activity,MDCK [2],inactive
same,IC50,[3],7.7 µM
COc1ccc([C@@H](C)N(CC=C(c2ccccc2)c2ccccc2)CC(=O)N2CCN(C)CC2)cc1,Emax,MDCK [1],0.73
same,Activity,MDCK [2],inactive
same,IC50,[3],1.1 µM
C[C@H](c1cccc(Cl)c1)N(CC=C(c1ccccc1)c1ccccc1)CCN1CCN(C)CC1,Emax,MDCK [1],0.77
same,Activity,MDCK [2],Active
same,IC50,[3],11.2 µM
C=CCN(CCN1CCN(C)CC1)[C@H](C)c1ccc(OC)cc1,Emax,MDCK [1],0.76
same,Activity,MDCK [2],inactive
same,IC50,[3],59.3 µM
COc1ccc([C@@H](C)N(CC=C(c2ccccc2)c2ccccc2)C(=O)CN2CCN(C)CC2)cc1,Emax,MDCK [1],0.51
same,Activity,MDCK [2],Active
same,IC50,[3],7.1 µM
COc1ccc([C@H](C)N(CC=C(c2ccccc2)c2ccccc2)CCN2CCN(C)CC2)cc1,Emax,MDCK [1],0.83
same,Activity,MDCK [2],Active
same,IC50,[3],1.2 µM
C[C@H](c1ccccc1)N(CC=C(c1ccccc1)c1ccccc1)CCN1CCN(C)CC1,Emax,MDCK [1],0.79
same,Activity,MDCK [2],Active
same,IC50,[3],0.6 µM
C[C@H](c1ccc([N+](=O)[O-])cc1)N(CC=C(c1ccccc1)c1ccccc1)CCN1CCN(C)CC1,Emax,MDCK [1],0.62
same,Activity,MDCK [2],Active
same,IC50,[3],5.2 µM
COc1ccc([C@@H](C)N(C)CC=C(c2ccccc2)c2ccccc2)cc1,Emax,MDCK [1],0.75
same,Activity,MDCK [2],inactive
same,IC50,[3],3.3 µM
